A number with no mark means an inactive call.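 The calls were made as follows, unless noted: active = growth inhibition above a set limit, 3 SD over mean compound inhibition, in both replicates (cut at about 43% in these data); inconclusive = above the limit in only one replicate; inactive = at or below the limit in both replicates.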

A short description of the first assay: Restrictive medium S. cerevisiae growth inhibition, OD615, pilot screen of yeast lifespan reduction project, restrictive growth control (AID 706).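 Also: modified DeaD lifespan yeast strain shifted to restrictive glucose medium.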 The following applies: OD615, 48 h, at 10 µM, hits give high values. The gist of the method:
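System: Engineered S. cerevisiae DeaD strain | Buffer or medium: Glucose-based CSMM-D restrictive medium | Schedule: 4 h pre-incubation, 48 h exposure at 30 °C | Technique: Optical density at 615 nm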
In the case of `Cc1ccc(C(=O)NCCNC(=O)CN2CCCC2)cc1`, the growth inhibition is 3.55%.
Still for that read-out and setting: the result for `Cc1csc(NC(=O)NC2(C(F)(F)F)Oc3ccccc3O2)n1` reads 0.47%.
With `CCOC(=O)N1CCN(C(=O)c2oc3ccc(S(=O)(=O)N4CCOCC4)cc3c2C)CC1`, the growth inhibition is -12.6%.
Still for that read-out and setting: in the case of `COc1cc(/C=N/n2cnnc2)ccc1OC(=O)c1cccnc1` it was -8.55%; in that of `CN(CCNC(=O)c1cc2c(=O)n(C)c3ccccc3c2n1C)Cc1ccccc1`, -7.87%; in that of `Cc1ccc(N=Cc2c(O)n(C)c(=O)n(C)c2=O)nc1`, 16.6%.
The same measure, in the same setting: the result for `Cc1cc(NS(=O)(=O)c2ccccc2)cc(Cl)c1O` reads 2.72%.
On the same count and under the same terms, the result for `CCS(=O)(=O)C(=C(Nc1ccc(OC)cc1)Nc1ccc(OC)cc1)S(=O)(=O)CC` reads 4.84%.
For the molecule `O=C(CN1C(=O)c2ccccc2S1(=O)=O)N1CCN(c2ccccc2F)CC1`, the growth inhibition is 5.53%.
Still for that read-out and setting: the result for `C/C(CC(O)c1ccc2ccccc2n1)=N/O` (stereo not given) reads 1.94%; that for `O=C(CCn1nnc2ccccc21)N1CCC(O)(c2cccc(F)c2)CC1`, -7.45%; that for `COc1ccc(S(=O)(=O)N2CCCCC2C(=O)O)cc1OC` (stereo not given), -10.8%.
Same read-out and setting: the result for `COC(=O)c1c(NC(=O)Cc2cccs2)sc(C)c1C` reads 6.72%.
Take `CC(C)CC(NC(=O)C1CCCCC1)C(=O)NCc1ccccn1` (stereo not given): the growth inhibition was -10.9%.
The same measure, in the same setting: in the case of `COc1cccc(OCCOc2cccc(/C=N/n3cnnc3)c2)c1` it was 21.9%; in that of `O=C(NCc1cccc(F)c1)c1noc2c1CCCC2`, -19.5%; in that of `COc1ccc(C)cc1NC(=O)CN(c1ccccc1)S(C)(=O)=O`, -4.67%.
Turning to `Cc1ccc(C(C)NC(=O)c2ccco2)cc1C` (stereo not given), the growth inhibition was -4.3%.
In the case of `Cc1cccc(-n2c(=O)[nH]c3c(C(N)=O)nc(-c4ccccc4Cl)nc32)c1`, the growth inhibition was -0.18%.
As to `COc1cc(C(C)=O)ccc1OC(=O)C(C)N1C(=O)c2ccccc2C1=O` (stereo not given), the growth inhibition was -5.68%.
For the molecule `CCOC(=O)C(C(=O)Nc1cccc(C)n1)C1CCCCC1` (stereo not given), the growth inhibition is -0.005%.
On the same count and under the same terms, in the case of `O=C(Oc1c(Cl)cc(Cl)c2cccnc12)N1CCCCC1` it was -7.42%; in that of `O=C1N=C(c2ccccc2)C(c2ccccc2)N1` (stereo not given), 0.595%; in that of `Cc1cccc(N(C)C(=O)CCS(=O)(=O)c2cccc3nonc23)c1`, 0.54%.
Same read-out and setting: the result for `O=C(Cc1ccc(Cl)cc1)Nc1ccccc1CO` reads -1.33%; that for `CCCC(=O)Nc1cccc(C(=O)Nc2nccs2)c1`, 0.885%.
On to `CC(=O)c1c(C(C)=O)c(C)n(-c2nc(-c3ccccc3)c(C)s2)c1C`, for which the growth inhibition is -11%.
Still for that read-out and setting: the result for `COc1ccc(CCNS(=O)(=O)c2ccc3c(c2)OCCO3)cc1OC` reads -3.31%; that for `O=C(Nc1cccnc1)c1ccc(CN2CCc3ccccc3C2)cc1`, -5.93%.
The same measure, in the same setting: the result for `O=c1c2cnn(-c3ccccc3)c2nc(-c2ccco2)n1-c1ccccc1` reads -7.2%; that for `COc1ccc(OC)c(N(CC(=O)Nc2ccc3c(c2)OCO3)S(=O)(=O)c2ccccc2)c1`, -2.2%.
The same measure, in the same setting: in the case of `Cn1cnnc1SCC(=O)c1ccco1` it was -3.4%.
On to `CCOC(=O)N1CCN(C(=O)CS(=O)(=O)c2cn(Cc3ccccc3C)c3ccccc23)CC1`, for which the growth inhibition is -6%.
The same measure, in the same setting: the result for `O=C(C1CC1)N1CCc2cc(Br)cc(S(=O)(=O)NCCN3CCOCC3)c21` reads -6.43%; that for `c1ccc(-n2nnnc2-n2ccnc2)cc1`, 1.55%.
Turning to `Cc1oc(-c2cccc(Cl)c2)nc1CN1CCC(C(=O)N2CCN(c3ccccn3)CC2)CC1`, the growth inhibition was -1.31%.
The same measure, in the same setting: in the case of `O=C1CC(c2ccccc2)c2cc(O)ccc2O1` (stereo not given) it was -23%; in that of `CCC(C)C1C(C#N)=C(N)Oc2n[nH]c(C)c21` (stereo not given), 7.77%.
The same measure, in the same setting: in the case of `NC(=O)CNC1CC(=O)N(CCc2ccccc2)C1=O` (stereo not given) it was 4.79%; in that of `Cc1csc(SCC(=O)c2ccc(S(=O)(=O)N3CCOCC3)cc2)n1`, 21.8%.

The nature of the next assay: viability gain of MRP-1-high H69AR cells under doxorubicin, pilot screen, MRP-1 activator project, CellTiter-Glo, duplicate (AID 807;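 active = viability increase at or above a cutoff of the median across tested compounds plus 3 SD, cut at about 8.5% in these data, passing the limit was not always enough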;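 also: compound pretreatment 18-22 h then 72 h combined with doxorubicin; 0% = doxorubicin alone and 100% = vehicle without doxorubicin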). The following applies: H69AR viability with doxorubicin, CellTiter-Glo luminescence; at 10 µM; hits give high values. On the technique in general: Cellular ATP, detected with luciferase, serves as a proxy for viable cell number.
Take `Cc1ccc(C(=O)NCCNC(=O)CN2CCCC2)cc1`: the viability increase is -0.66%.
The same measure, in the same setting: in the case of `Cc1csc(NC(=O)NC2(C(F)(F)F)Oc3ccccc3O2)n1` it was -6.08%; in that of `CCOC(=O)N1CCN(C(=O)c2oc3ccc(S(=O)(=O)N4CCOCC4)cc3c2C)CC1`, -4.64%; in that of `COc1cc(/C=N/n2cnnc2)ccc1OC(=O)c1cccnc1`, -2.5%.
Same read-out and setting: in the case of `CN(CCNC(=O)c1cc2c(=O)n(C)c3ccccc3c2n1C)Cc1ccccc1` it was -8.65%.
On the same count and under the same terms, the result for `Cc1ccc(N=Cc2c(O)n(C)c(=O)n(C)c2=O)nc1` reads 0.03%; that for `Cc1cc(NS(=O)(=O)c2ccccc2)cc(Cl)c1O`, -2.8%.
Turning to `CCS(=O)(=O)C(=C(Nc1ccc(OC)cc1)Nc1ccc(OC)cc1)S(=O)(=O)CC`, the viability increase is -0.19%.
Consider `O=C(CN1C(=O)c2ccccc2S1(=O)=O)N1CCN(c2ccccc2F)CC1`, for which the viability increase is -3.37%.
The same measure, in the same setting: the result for `C/C(CC(O)c1ccc2ccccc2n1)=N/O` (stereo not given) reads -0.7%; that for `O=C(CCn1nnc2ccccc21)N1CCC(O)(c2cccc(F)c2)CC1`, -2.75%.
As for `COc1ccc(S(=O)(=O)N2CCCCC2C(=O)O)cc1OC` (stereo not given), the viability increase is -0.69%.
On the same count and under the same terms, in the case of `COC(=O)c1c(NC(=O)Cc2cccs2)sc(C)c1C` it was -4.9%.
As for `CC(C)CC(NC(=O)C1CCCCC1)C(=O)NCc1ccccn1` (stereo not given), the viability increase is -4.03%.
Take `COc1cccc(OCCOc2cccc(/C=N/n3cnnc3)c2)c1`: the viability increase is -2.71%.
Still for that read-out and setting: in the case of `O=C(NCc1cccc(F)c1)c1noc2c1CCCC2` it was -4.68%.
The same measure, in the same setting: in the case of `COc1ccc(C)cc1NC(=O)CN(c1ccccc1)S(C)(=O)=O` it was -1.58%; in that of `Cc1ccc(C(C)NC(=O)c2ccco2)cc1C` (stereo not given), -3.06%; in that of `Cc1cccc(-n2c(=O)[nH]c3c(C(N)=O)nc(-c4ccccc4Cl)nc32)c1`, -7.67%.
`COc1cc(C(C)=O)ccc1OC(=O)C(C)N1C(=O)c2ccccc2C1=O` (stereo not given): the viability increase is -2.73%.
Turning to `CCOC(=O)C(C(=O)Nc1cccc(C)n1)C1CCCCC1` (stereo not given), the viability increase was 1.76%.
On to `O=C(Oc1c(Cl)cc(Cl)c2cccnc12)N1CCCCC1`, for which the viability increase was -3.65%.
Still for that read-out and setting: in the case of `O=C1N=C(c2ccccc2)C(c2ccccc2)N1` (stereo not given) it was -3.35%; in that of `Cc1cccc(N(C)C(=O)CCS(=O)(=O)c2cccc3nonc23)c1`, -4.98%.
In the case of `O=C(Cc1ccc(Cl)cc1)Nc1ccccc1CO`, the viability increase is 0.18%.
Still for that read-out and setting: in the case of `CCCC(=O)Nc1cccc(C(=O)Nc2nccs2)c1` it was 0.65%; in that of `CC(=O)c1c(C(C)=O)c(C)n(-c2nc(-c3ccccc3)c(C)s2)c1C`, -2.37%.
On the same count and under the same terms, in the case of `COc1ccc(CCNS(=O)(=O)c2ccc3c(c2)OCCO3)cc1OC` it was -1.53%; in that of `O=C(Nc1cccnc1)c1ccc(CN2CCc3ccccc3C2)cc1`, -2.11%.
As for `O=c1c2cnn(-c3ccccc3)c2nc(-c2ccco2)n1-c1ccccc1`, the viability increase is -5.59%.
In the case of `COc1ccc(OC)c(N(CC(=O)Nc2ccc3c(c2)OCO3)S(=O)(=O)c2ccccc2)c1`, the viability increase is -2.35%.
Same read-out and setting: the result for `Cn1cnnc1SCC(=O)c1ccco1` reads -1.08%.
Same read-out and setting: the result for `CCOC(=O)N1CCN(C(=O)CS(=O)(=O)c2cn(Cc3ccccc3C)c3ccccc23)CC1` reads -2.26%.
On the same count and under the same terms, the result for `O=C(C1CC1)N1CCc2cc(Br)cc(S(=O)(=O)NCCN3CCOCC3)c21` reads -2.94%.
Regarding `c1ccc(-n2nnnc2-n2ccnc2)cc1`, the viability increase was -0.62%.
On the same count and under the same terms, the result for `Cc1oc(-c2cccc(Cl)c2)nc1CN1CCC(C(=O)N2CCN(c3ccccn3)CC2)CC1` reads -7.36%; that for `O=C1CC(c2ccccc2)c2cc(O)ccc2O1` (stereo not given), 3.84%.
In the case of `CCC(C)C1C(C#N)=C(N)Oc2n[nH]c(C)c21` (stereo not given), the viability increase was -7.71%.
Still for that read-out and setting: the result for `NC(=O)CNC1CC(=O)N(CCc2ccccc2)C1=O` (stereo not given) reads -2.49%; that for `Cc1csc(SCC(=O)c2ccc(S(=O)(=O)N3CCOCC3)cc2)n1`, -3.72%.
